{"source": "ChEMBL document CHEMBL2311539", "about": "“3,6-Diamino-4-(2-halophenyl)-2-benzoylthieno[2,3-b]pyridine-5-carbonitriles are selective inhibitors of Plasmodium falciparum glycogen synthase kinase-3” (J Med Chem, 2013)", "key": {"[1]": {"molecular_target": "Mitogen-activated protein kinase 11 (Homo sapiens) (UniProt Q15759)", "sequence (Q15759 whole entry)": "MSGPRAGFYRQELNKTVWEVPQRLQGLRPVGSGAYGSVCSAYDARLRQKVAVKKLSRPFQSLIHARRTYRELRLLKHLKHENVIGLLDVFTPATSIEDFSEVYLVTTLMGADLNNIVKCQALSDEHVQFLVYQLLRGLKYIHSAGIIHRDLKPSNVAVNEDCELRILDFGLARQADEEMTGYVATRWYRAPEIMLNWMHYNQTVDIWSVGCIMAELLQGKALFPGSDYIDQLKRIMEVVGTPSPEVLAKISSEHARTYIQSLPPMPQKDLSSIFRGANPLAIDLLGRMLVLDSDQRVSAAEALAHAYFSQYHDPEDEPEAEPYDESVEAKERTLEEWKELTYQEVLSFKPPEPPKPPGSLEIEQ", "assay": "Inhibition of P38beta MAPK (unknown origin) at 10 uM", "procedure,_shortened": "(§1)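 Dundee human kinase selectivity panel (77 kinases); test compound at 1 and 10 μM, percentage kinase inhibition recorded.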"}, "[2]": {"molecular_target": "Dual specificity mitogen-activated protein kinase kinase 1 (Homo sapiens) (UniProt Q02750)", "sequence (Q02750 whole entry)": "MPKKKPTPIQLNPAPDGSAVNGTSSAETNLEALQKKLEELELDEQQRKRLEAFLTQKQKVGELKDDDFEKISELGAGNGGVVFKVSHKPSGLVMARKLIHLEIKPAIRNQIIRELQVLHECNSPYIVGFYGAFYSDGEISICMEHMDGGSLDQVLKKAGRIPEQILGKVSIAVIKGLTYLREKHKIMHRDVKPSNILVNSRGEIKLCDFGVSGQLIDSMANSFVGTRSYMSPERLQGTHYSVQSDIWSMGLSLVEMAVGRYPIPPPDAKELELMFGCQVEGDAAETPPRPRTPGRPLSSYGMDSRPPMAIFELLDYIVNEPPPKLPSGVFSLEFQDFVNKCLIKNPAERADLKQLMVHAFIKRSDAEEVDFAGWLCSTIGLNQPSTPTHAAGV", "assay": "Inhibition of MKK1 (unknown origin) at 10 uM", "procedure,_shortened": "as §1"}, "[3]": {"assay": "Inhibition of Toxoplasma gondii recombinant His6-tagged GSK-3 expressed in Escherichia coli using GS-1 peptide as substrate after 30 mins by scintillation counting analysis in presence of gamma-33P-ATP", "assay_type": "cell-free", "procedure,_shortened": "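His6-tagged recombinant GSK-3 expressed in E. coli (TOP10/pBAD-Thio-TOPO for P. falciparum and T. gondii, arabinose-induced; BL21(DE3)-pRARE2/pET15 for C. parvum, IPTG at 15 °C), Ni-NTA purified. Assayed with 40 μM GS-1 phosphopeptide, 15 μM γ-33P-ATP in pH 7.5 Tris buffer with MgCl2, EGTA, DTT, heparin, BSA; 30 min, 30 °C; P81 paper, phosphoric acid washes, scintillation counting. DMSO controls; dose-response IC50, triplicate points.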"}, "[4]": {"molecular_target": "T1, Serine/threonine-protein kinase BRSK2 (Homo sapiens) (UniProt Q8IWQ3)", "T1 sequence (whole entry)": "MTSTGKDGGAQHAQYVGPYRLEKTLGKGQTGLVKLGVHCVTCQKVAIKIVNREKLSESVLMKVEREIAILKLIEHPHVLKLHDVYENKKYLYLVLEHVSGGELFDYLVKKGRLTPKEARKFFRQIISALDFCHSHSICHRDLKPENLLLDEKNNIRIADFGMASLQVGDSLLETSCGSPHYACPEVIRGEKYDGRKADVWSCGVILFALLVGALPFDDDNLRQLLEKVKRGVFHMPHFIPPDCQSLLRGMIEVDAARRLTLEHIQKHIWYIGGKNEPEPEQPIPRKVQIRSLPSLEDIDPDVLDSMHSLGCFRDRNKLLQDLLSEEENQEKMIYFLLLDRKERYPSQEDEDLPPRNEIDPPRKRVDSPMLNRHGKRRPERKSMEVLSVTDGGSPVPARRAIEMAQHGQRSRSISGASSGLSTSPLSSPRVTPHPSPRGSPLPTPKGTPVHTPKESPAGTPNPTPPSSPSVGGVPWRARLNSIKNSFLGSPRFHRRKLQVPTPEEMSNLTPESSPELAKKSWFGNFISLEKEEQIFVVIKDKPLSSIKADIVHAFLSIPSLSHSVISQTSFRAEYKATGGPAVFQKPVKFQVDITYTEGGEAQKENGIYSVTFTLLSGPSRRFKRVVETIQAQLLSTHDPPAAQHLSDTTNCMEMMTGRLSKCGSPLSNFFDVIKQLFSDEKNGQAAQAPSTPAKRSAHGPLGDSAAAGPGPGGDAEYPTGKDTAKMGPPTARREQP", "assay": "Inhibition of BRSK2 (unknown origin) at 10 uM", "procedure,_shortened": "as §1"}, "[5]": {"assay": "Inhibition of Leishmania donovani GSK-3"}, "[6]": {"molecular_target": "T2, Mitogen-activated protein kinase 15 (Homo sapiens) (UniProt Q8TD08)", "T2 sequence (whole entry)": "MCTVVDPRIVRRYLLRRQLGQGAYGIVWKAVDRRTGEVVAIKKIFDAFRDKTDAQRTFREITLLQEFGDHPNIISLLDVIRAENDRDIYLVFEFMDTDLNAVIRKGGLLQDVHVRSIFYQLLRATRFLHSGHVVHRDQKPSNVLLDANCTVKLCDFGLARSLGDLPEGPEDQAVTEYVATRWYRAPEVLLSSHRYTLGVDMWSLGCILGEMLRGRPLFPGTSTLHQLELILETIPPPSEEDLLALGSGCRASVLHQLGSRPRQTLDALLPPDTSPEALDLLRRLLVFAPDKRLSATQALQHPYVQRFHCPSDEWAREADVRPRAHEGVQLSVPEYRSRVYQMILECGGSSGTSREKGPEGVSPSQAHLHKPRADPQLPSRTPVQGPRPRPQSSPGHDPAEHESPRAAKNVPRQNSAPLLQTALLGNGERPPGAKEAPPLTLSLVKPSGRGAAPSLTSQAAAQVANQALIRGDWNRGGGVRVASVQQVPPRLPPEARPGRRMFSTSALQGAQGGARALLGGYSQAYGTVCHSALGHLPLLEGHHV", "assay": "Inhibition of ERK8 (unknown origin) at 10 uM", "procedure,_shortened": "as §1"}, "[7]": {"molecular_target": "Calcium/calmodulin-dependent protein kinase type 1 (Homo sapiens) (UniProt Q14012)", "sequence (Q14012 whole entry, looked up)": "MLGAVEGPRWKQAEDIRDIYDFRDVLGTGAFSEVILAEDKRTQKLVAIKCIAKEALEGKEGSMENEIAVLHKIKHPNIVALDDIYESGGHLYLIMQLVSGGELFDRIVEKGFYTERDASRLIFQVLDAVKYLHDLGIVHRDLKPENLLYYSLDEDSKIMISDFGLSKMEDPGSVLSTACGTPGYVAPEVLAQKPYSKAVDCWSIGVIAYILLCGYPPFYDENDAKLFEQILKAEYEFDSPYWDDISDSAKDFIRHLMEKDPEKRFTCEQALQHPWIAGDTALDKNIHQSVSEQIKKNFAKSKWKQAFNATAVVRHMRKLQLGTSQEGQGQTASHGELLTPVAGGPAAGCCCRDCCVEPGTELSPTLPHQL", "assay": "Inhibition of CAMK1 (unknown origin) at 10 uM", "procedure,_shortened": "as §1"}, "[8]": {"assay": "Inhibition of Trypanosoma brucei GSK-3"}}}
{"smiles": "N#Cc1c(N)nc2sc(C(=O)c3cccc(Cl)c3)c(N)c2c1-c1ccccc1Cl", "values": [{"measurement": "inhibition", "setting": "[1]", "value": "> 50", "unit": "%"}, {"measurement": "inhibition", "setting": "[2]", "value": "> 50", "unit": "%"}, {"measurement": "IC50", "setting": "[3]", "value": "> 100", "unit": "µM"}, {"measurement": "inhibition", "setting": "[4]", "value": "> 50", "unit": "%"}, {"measurement": "IC50", "setting": "[5]", "value": 72, "unit": "µM"}, {"measurement": "inhibition", "setting": "[6]", "value": "> 50", "unit": "%"}, {"measurement": "inhibition", "setting": "[7]", "value": "> 50", "unit": "%"}, {"measurement": "IC50", "setting": "[8]", "value": "> 100", "unit": "µM"}]}
